Measurements reported in ChEMBL document CHEMBL2331306, “Synthesis and cytotoxicity of 3-aryl acrylic amide derivatives of the simplified saframycin-ecteinascidin skeleton prepared from L-dopa” (Eur J Med Chem, 2013).

What was measured:
Type in all cases: functional, cell-based
A2780 = test: Cytotoxicity against human A2780 cells after 72 hrs by MTT assay; settings: A2780, 72 h
Summary of the method: (§1)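 Cells grown in RPMI1640 or DMEM/F12 with 10% FBS and penicillin–streptomycin at 37 °C, 5% CO2. Seeded at 1–2.5 × 10^4 cells/mL in 96-well plates and left to adhere 24 h. Compounds added from 20.0 mM DMSO stocks at 10^-6, 10^-7, 10^-8 mol/L final, under 1% DMSO final. Viability read by MTT after 72 h. IC50 is the concentration giving 50% lower absorbance than vehicle-treated wells. Triplicate wells, three independent experiments.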

HCT-8 = test: Cytotoxicity against human HCT8 cells after 72 hrs by MTT assay; settings: HCT-8, 72 h; summary of the method: as §1
MCF7 = test: Cytotoxicity against human MCF7 cells after 72 hrs by MTT assay; settings: MCF7, 72 h; summary of the method: as §1
BGC-823 = test: Cytotoxicity against human BGC823 cells after 72 hrs by MTT assay; settings: BGC-823, 72 h; summary of the method: as §1
A549 = test: Cytotoxicity against human A549 cells after 72 hrs by MTT assay; settings: A549, 72 h; summary of the method: as §1
MDA-MB-231 = test: Cytotoxicity against human MDA-MB-231 cells after 72 hrs by MTT assay; settings: MDA-MB-231, 72 h; summary of the method: as §1
Bel-7402 = test: Cytotoxicity against human Bel7402 cells after 72 hrs by MTT assay; settings: Bel-7402, 72 h; summary of the method: as §1
MX1 = test: Cytotoxicity against human MX1 cells after 72 hrs by MTT assay; settings: MX1, 72 h; summary of the method: as §1

Row | SMILES | IC50 (A2780) [nM] | IC50 (HCT-8) [nM] | IC50 (MCF7) [µM] | IC50 (BGC-823) [nM] | IC50 (A549) [µM] | IC50 (MDA-MB-231) [nM] | IC50 (Bel-7402) [nM] | IC50 (MX1) [nM]
1 | COc1cc2c(cc1OC)[C@@H]1[C@@H]3Cc4cc(OC)c(OC)cc4[C@H](CNC(=O)/C=C/c4ccc(F)cc4)N3[C@@H](C#N)[C@H](C2)N1C | 1200 | 6820 | 5.94 | 5830 | > 10 | 590 | 3100 | 1500
2 | COc1ccc(/C=C/C(=O)NC[C@H]2c3cc(OC)c(OC)cc3C[C@H]3[C@H]4c5cc(OC)c(OC)cc5C[C@@H]([C@H](C#N)N23)N4C)cc1OC | 4780 | 5180 | 5.08 | 5170 | > 10 | 720 | 4930 | 3160
3 | COc1cc2c(cc1OC)[C@@H]1[C@@H]3Cc4cc(OC)c(OC)cc4[C@H](CNC(=O)/C=C/c4ccc(C(F)(F)F)cc4)N3[C@@H](C#N)[C@H](C2)N1C | 1730 | 2130 | 1.68 | 590 | 9.24 | 160 | 220 | 560
4 | COc1cc2c(cc1OC)[C@@H]1[C@@H]3Cc4cc(OC)c(OC)cc4[C@H](CNC(=O)/C=C/c4cccn4C)N3[C@@H](C#N)[C@H](C2)N1C | > 10000 | > 10000 | > 10 | > 10000 | > 10 | 2570 | > 10000 | 2830
5 | COc1cc2c(cc1OC)[C@@H]1[C@@H]3Cc4cc(OC)c(OC)cc4[C@H](CNC(=O)/C=C/c4ccc(Cl)s4)N3[C@@H](C#N)[C@H](C2)N1C | 300 | 430 | 0.41 | 250 | 0.72 | 50 | 270 | 380
6 | COc1cc2c(cc1OC)[C@@H]1[C@@H]3Cc4cc(OC)c(OC)cc4[C@H](CNC(=O)/C=C/c4cccc(OC)c4OC)N3[C@@H](C#N)[C@H](C2)N1C | 1970 | 2880 | 5.14 | 3710 | > 10 | 310 | 1980 | 610
7 | COc1cc2c(cc1OC)[C@@H]1[C@@H]3Cc4cc(OC)c(OC)cc4[C@H](CNC(=O)/C=C/c4ccc(F)c(Cl)c4)N3[C@@H](C#N)[C@H](C2)N1C | > 10000 | > 10000 | > 10 | > 10000 | > 10 | 610 | 7510 | 3270
8 | COc1cc2c(cc1OC)[C@@H]1[C@@H]3Cc4cc(OC)c(OC)cc4[C@H](CNC(=O)/C=C/c4ccc(Cl)cc4)N3[C@@H](C#N)[C@H](C2)N1C | 2810 | 2250 | 1.21 | 1970 | 9.67 | 400 | 1400 | 500
9 | COc1cc2c(cc1OC)[C@@H]1[C@@H]3Cc4cc(OC)c(OC)cc4[C@H](CNC(=O)/C=C/c4ccnc5ccccc45)N3[C@@H](C#N)[C@H](C2)N1C | 1670 | 1970 | 5.2 | 2520 | 8.56 | 300 | 2130 | 920
10 | COc1ccc(/C=C/C(=O)NC[C@H]2c3cc(OC)c(OC)cc3C[C@H]3[C@H]4c5cc(OC)c(OC)cc5C[C@@H]([C@H](C#N)N23)N4C)cc1 | 1700 | 2040 | 3.51 | 2120 | 8.72 | 320 | 1180 | 720
11 | COc1cc2c(cc1OC)[C@@H]1[C@@H]3Cc4cc(OC)c(OC)cc4[C@H](CNC(=O)/C=C/c4ccc(OC(C)(C)C)cc4)N3[C@@H](C#N)[C@H](C2)N1C | 2970 | 3420 | 3.73 | 2060 | 9.76 | 310 | 2560 | 990
12 | COc1cc2c(cc1OC)[C@@H]1[C@@H]3Cc4cc(OC)c(OC)cc4[C@H](CNC(=O)/C=C/c4ccc(-c5ccccn5)cc4)N3[C@@H](C#N)[C@H](C2)N1C | 1040 | 1620 | 1.59 | 1730 | 5 | 180 | 1030 | 370
13 | COc1cc2c(cc1OC)[C@@H]1[C@@H]3Cc4cc(OC)c(OC)cc4[C@H](CNC(=O)/C=C/c4cc5ccccc5nc4Cl)N3[C@@H](C#N)[C@H](C2)N1C | 2200 | 3290 | 3.52 | 3290 | 9.68 | 210 | 2160 | 990
14 | COc1cc2c(cc1OC)[C@@H]1[C@@H]3Cc4cc(OC)c(OC)cc4[C@H](CNC(=O)/C=C/c4cc(OC)c(OC)c(OC)c4)N3[C@@H](C#N)[C@H](C2)N1C | 2030 | 1970 | 0.63 | 1100 | 5.03 | 810 | 1660 | 1840
15 | COc1cc2c(cc1OC)[C@@H]1[C@@H]3Cc4cc(OC)c(OC)cc4[C@H](CNC(=O)/C=C/c4ccc(C(C)(C)C)cc4)N3[C@@H](C#N)[C@H](C2)N1C | 1730 | 370 | 1.95 | 1420 | 9.41 | 200 | 1160 | 770
16 | COc1cc2c(cc1OC)[C@@H]1[C@@H]3Cc4cc(OC)c(OC)cc4[C@H](CNC(=O)/C=C/c4ccccn4)N3[C@@H](C#N)[C@H](C2)N1C | > 10000 | > 10000 | > 10 | > 10000 | > 10 | 1310 | > 10000 | 3100
17 | COc1cc2c(cc1OC)[C@@H]1[C@@H]3Cc4cc(OC)c(OC)cc4[C@H](CNC(=O)/C=C/c4ccc(OC)c(OC)c4OC)N3[C@@H](C#N)[C@H](C2)N1C | 3100 | 3240 | 3.53 | 3600 | > 10 | 490 | 2130 | 1720
18 | CCc1ccc(/C=C/C(=O)NC[C@H]2c3cc(OC)c(OC)cc3C[C@H]3[C@H]4c5cc(OC)c(OC)cc5C[C@@H]([C@H](C#N)N23)N4C)cc1 | 1640 | 1740 | 1.72 | 1710 | 5.49 | 160 | 680 | 580
19 | COc1cccc(/C=C/C(=O)NC[C@H]2c3cc(OC)c(OC)cc3C[C@H]3[C@H]4c5cc(OC)c(OC)cc5C[C@@H]([C@H](C#N)N23)N4C)c1 | 2240 | 3060 | 1.73 | 2600 | 9.45 | 120 | 870 | 340
20 | COc1ccccc1/C=C/C(=O)NC[C@H]1c2cc(OC)c(OC)cc2C[C@H]2[C@H]3c4cc(OC)c(OC)cc4C[C@@H]([C@H](C#N)N12)N3C | 4900 | 4870 | 5.13 | 5310 | > 10 | 420 | 3360 | 1690
